Screening data (PubChem)
CHRM4 PAM: positive allosteric modulators of human muscarinic M4 receptor; P08173; CHO-K1 hM4/Gqi5, Fluo-8 calcium fluorescence, ACh EC20; 0% = ACh EC20, 100% = maximal ACh; activation, % at 3 µM; 0.4% of 360,000 active;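 active = activation above its plate's cutoff, the mean activation of sample wells plus 3 SD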
M4 antag: CHRM4 antagonism in calcium assay; CHO-hM4 cells, ACh EC80, Fluo-8 calcium fluorescence; inhibition, % at 3 µM; 0.73% of 360,000 active;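 active = inhibition above its plate's cutoff, the mean inhibition of sample wells plus 3 SD, cut at about 27% in these data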;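 also: 0% = acetylcholine EC80 with DMSO and 100% = DMSO without agonist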
CHRM5 agonist: agonists of human muscarinic M5 receptor (CHRM5) | 0.19% of 360,000 active | AID 624037 | P08912 | CHO-K1 hM5 cells, Fluo-8 calcium fluorescence; 0% DMSO wells, 100% maximal acetylcholine response | activation, % at 3 µM;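 active = activation above the run's mean over test compounds plus 3 SD, cut at about 23% in these data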;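 also: signal is peak over basal fluorescence ratio across the kinetic read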
Target sequence (P08912 whole entry, looked up): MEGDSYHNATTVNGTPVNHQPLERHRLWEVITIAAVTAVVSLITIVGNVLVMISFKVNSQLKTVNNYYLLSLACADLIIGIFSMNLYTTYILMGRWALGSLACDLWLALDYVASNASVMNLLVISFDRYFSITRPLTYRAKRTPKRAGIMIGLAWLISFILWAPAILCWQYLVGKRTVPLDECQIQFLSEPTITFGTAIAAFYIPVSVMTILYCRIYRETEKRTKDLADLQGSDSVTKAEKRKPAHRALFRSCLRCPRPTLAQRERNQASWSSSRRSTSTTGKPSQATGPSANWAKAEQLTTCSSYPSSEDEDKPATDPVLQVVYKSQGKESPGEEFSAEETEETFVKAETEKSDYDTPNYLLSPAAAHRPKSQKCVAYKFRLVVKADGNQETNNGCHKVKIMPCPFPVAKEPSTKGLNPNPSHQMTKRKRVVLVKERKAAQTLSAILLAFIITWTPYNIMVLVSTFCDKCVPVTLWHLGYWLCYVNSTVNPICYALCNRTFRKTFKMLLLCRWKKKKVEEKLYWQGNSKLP
CHRM5 antagonist: antagonists of human muscarinic M5 receptor (CHRM5); P08912; 0.59% of 360,000 active; CHO-hM5 cells, Fluo-8 calcium fluorescence, ACh EC80; AID 624040; inhibition, % at 3 µM;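 active = inhibition above a per-plate cutoff, the mean of that plate's test compounds plus 3 SD, cut at about 27% in these data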;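 also: 0% = acetylcholine EC80 with DMSO and 100% = DMSO without agonist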
CHRM5 PAM: potentiates acetylcholine response at human M5 receptor; P08912; activation, % at 3 µM; CHO-K1 hM5, Fluo-8 calcium, ACh EC20 PAM; 0% = ACh EC20, 100% = ACh EC100; 0.3% of 360,000 active;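 active = activation above the run cutoff, the mean activation of all test compounds plus 3 SD, cut at about 18% in these data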
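Assay system – human M5 receptor in CHO-K1 cells · Read-out – % activation, ACh-normalized · Technique – Fluo-8 calcium fluorescence · Dosing – single-point, 3 µM nominal · Incubation – Fluo-8 loading 80 min at 37 °C plus 30 min room temperature · Repeats – singlicate, one well per test compound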
M4 ag: CHRM4 agonism in calcium assay | P08173 | CHO-K1 hM4/Gqi5, Fluo-8 calcium fluorescence; vehicle 0%, full acetylcholine response 100% | activation, % at 3 µM | 0.14% of 360,000 active;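 active = activation above the run mean over all test wells plus 3 SD, cut at about 32% in these data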;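 also: peak over basal fluorescence ratio per well then scaled between controls; 0% = DMSO wells and 100% = acetylcholine at EC100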
* marks the source's active call; other numbers are inactive results; ! = not confirmed by another sample. A selection: hits, their analogues and other compounds. The true share with any hit is near 1.8%.

SMILES | CHRM4 PAM | M4 antag | CHRM5 agonist | CHRM5 antagonist | CHRM5 PAM | M4 ag
COc1ccccc1C(=O)N(CCC1CCCN1C)c1nc2ccccc2s1 (stereo not given) | -25.2 | 11.0 | -10.1 | 27.4* | -18.5 | 19.9
O=C(CCC(=O)Nc1ccccc1Cl)NNC(=O)Nc1cccc([N+](=O)[O-])c1 | 10.8 | -5.6 | -1.4 | 6.9 | -5.4 | 0.5
COC(=O)c1cc2c(ccn2-c2ccc(F)cc2)n1C(C)C | 9.1 | -13.1 | -1.9 | -1.3 | 34.4* | -1.7
CN(CCC#N)C(=O)c1cc2c(s1)-c1ccccc1SC2 | 4.3 | -5.9 | -3.4 | 7.1 | -1.1 | 1.7
COc1ccc(NC2=CC(=O)CC(c3ccc(C)cc3)C2)c(OC)c1 (stereo not given) | 23.4* | -1.9 | -1.4 | 4.6 | 5.0 | 1.2
Cc1cc2n(n1)C(c1ccco1)Nc1ccccc1-2 (stereo not given) | 13.6 | -1.7 | -1.5 | 4.2 | -0.2 | 1.1
CC1C(=O)N(Cc2cn(CCC3OCCCO3)nn2)CCS(=O)(=O)N1Cc1ccc(-c2ccc(F)cc2)cc1 (stereo not given) | -8.7 | -1.8 | 1.2 | 6.6 | -8.1 | 17.4
CC1CCC(C(C)C)C(OCC(O)C[N+]2(C)CCCCC2)C1 (stereo not given) | -19.0 | 8.6 | -13.2 | 4.2 | -13.8 | 0.7
COc1ccc(NC(=O)c2cccc(N3C(=O)C4CCC(C)CC4C3=O)c2)c(OC)c1 (stereo not given) | -10.9 | 9.2 | -1.4 | 23.3 | -6.4 | 10.8
O=C(OCc1ccccc1)N1CCN(C(c2ccnc3ccccc23)c2nnnn2-c2ccc3c(c2)OCCO3)CC1 (stereo not given) | 2.9 | 0.3 | -1.7 | 2.2 | -10.8 | 1.7
CCOC(=O)c1sc(NC(=O)Nc2ccc(Cl)cc2)cc1C | -16.1 | 33.1* | 7.2 | 38.0* | -27.1 | 17.3
CN(CC(=O)Nc1cc(Cl)ccc1-n1cncn1)Cc1ccccc1N1CCOCC1 | 7.6 | -27.0 | -0.6 | -3.3 | -5.5 | 5.1
COc1cc2c(cc1OC)-c1cc(OCCN3CCOCC3)nc(=O)n1CC2 | 5.3 | -6.3 | -6.2 | 2.6 | 24.8* | -1.3
CCOC(=O)c1[nH]c(CN2CCN(c3ccc(OC)cc3)CC2)c(C(=O)OCC)c1C | -5.3 | 13.0 | 17.5 | -7.5 | -1.2 | 14.1
CCOc1ccc(CCNC(=O)CCc2nnc3ccc(N4CCCCC4)nn23)cc1OCC | -10.2 | 31.6* | -4.5 | 6.3 | -9.1 | -0.2
COC(=O)c1c(-c2ccncc2)csc1NC(=O)c1ccoc1C | 48.2* | 31.8* | -4.8 | -2.6 | -2.9 | 0.3
CC(C)c1ccc(CNc2ccc(N3CCOCC3)cc2)cc1 | -4.9 | 1.7 | -3.4 | -0.9 | 4.0 | 0.9
Cc1c(C2(O)CCCCC2)[nH]c2cc(C(F)(F)F)ccc12 | -18.5 | 33.3* | -2.4 | 4.7 | -27.8 | 11.2
CCC(C)(CCNC(=O)Cc1ccccc1)c1ccccc1OC (stereo not given) | -2.4 | 2.6 | -4.1 | 11.5 | 0.5 | -1.0
O=C(Cc1ccc(Br)cc1)OCC(=O)c1ccc2c(c1)OCCO2 | 29.7* | -13.6 | -5.7 | -4.4 | 4.4 | 3.8
Cc1ccc(OCCCN2CCC(C(O)(c3ccccc3)c3ccccc3)CC2)cc1 | -14.0 | 62.0* | 1.7 | 77.5* | -24.3 | 25.5
CCCSc1ccc(-c2nn(-c3ccccc3)cc2/C=C(/C#N)C(=O)N2CCOCC2)cc1 | 11.5 | -8.3 | -0.3 | 24.3 | 44.2* | 0.5
CCN1/C(=C/c2sc(-c3ccccc3C)c[n+]2C)Sc2ccccc21 | -15.7 | 22.9 | -3.0 | 36.9* | -20.8 | 10.7
CC1CCCCC1NC(=O)c1nn(C)c2c1CS(=O)(=O)c1ccccc1-2 (stereo not given) | -6.6 | 6.3 | -3.9 | 12.2 | -8.1 | 12.7
Cc1onc(-c2ccccc2)c1C(=O)Nc1nnc(N(C)Cc2ccccc2)s1 | 18.0* | -11.0 | 2.7 | -0.4 | 2.0 | 5.2
CCCCCCN1C[C@H](O)[C@@H](n2cc(C3CC3)nn2)C[C@@H]1c1ccc(OC)cc1 | 8.9 | -30.4 | -0.3 | -8.2 | 1.6 | 5.8
Cc1ccc(NC2CCCN(C(=O)CSc3ccccn3)C2)cc1C (stereo not given) | 0.0 | 2.3 | -2.4 | -0.8 | -2.4 | 1.6
